Shown are actives, neighbours in structure and some others; about 1.5% of the full set was active somewhere.
CCR6 antagonist = antagonists of human CCR6 receptor | AID 493098 | CHO-K1 CCR6 PathHunter beta-arrestin, luminescence, CCL20-stimulated | hit rate 0.49% among 340,000 | inhibition, % at 20 µM;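 active = compounds whose inhibition of the agonist-driven luminescence signal at 20 µM reaches about 50%, limit read from the data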;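 note: cells stimulated with CCL20 at 14 nM final; plate controls were DMSO with CCL20 for no effect and DMSO without agonist for full effect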
HTR2A ag = activates the mouse 5-HT2A serotonin receptor. hit rate 0.66% among 360,000. activation, % at 7.6 µM. CHO-K1 mHTR2A beta-arrestin complementation, luminescence; percent of 30 µM serotonin response;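 active = activation above a run cutoff, the mean activation of all tested compounds plus 3 SD, cut at about 14% in these data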;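 note: 0% = plate median of compound wells and 100% = 30 µM serotonin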
APJ antag = APJ receptor antagonism; P35414; CHO-K1 APJ beta-arrestin complementation, luminescence; inhibition, % at 20 µM; hit rate 0.32% among 330,000;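 active = inhibition above about 40% at 20 µM, limit read from the data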;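 note: cells challenged with 10 nM apelin-13 agonist together with compound; plate controls were apelin-13 plus DMSO wells for no effect and DMSO wells lacking apelin-13 for full effect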
Target sequence (P35414 whole entry, looked up): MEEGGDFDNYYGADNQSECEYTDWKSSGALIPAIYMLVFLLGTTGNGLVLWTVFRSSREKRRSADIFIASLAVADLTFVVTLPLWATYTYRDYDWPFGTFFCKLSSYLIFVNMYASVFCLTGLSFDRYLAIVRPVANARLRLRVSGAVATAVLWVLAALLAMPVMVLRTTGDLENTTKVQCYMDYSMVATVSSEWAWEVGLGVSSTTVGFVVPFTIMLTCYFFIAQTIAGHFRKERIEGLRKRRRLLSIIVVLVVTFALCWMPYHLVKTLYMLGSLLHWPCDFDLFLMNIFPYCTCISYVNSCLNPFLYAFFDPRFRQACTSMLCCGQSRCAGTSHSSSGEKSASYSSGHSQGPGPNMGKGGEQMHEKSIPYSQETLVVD
APJ ag = APJ receptor agonism. P35414. CHO-K1 APJ PathHunter beta-arrestin, luminescence; 0% DMSO wells, 100% apelin. activation, % at 20 µM. hit rate 0.11% among 330,000;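 active = activation more than six SD over the plate average, tested at 20 µM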;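 note: 0% = DMSO alone and 100% = apelin-13 at 10 nM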
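system = engineered CHO-K1 APJ arrestin reporter cells | input = 1000 cells per well | timing = overnight seeding, 90 min compound at 25 °C, 1 h detection | measured by = enzyme-fragment complementation luminescence | read-out = beta-arrestin recruitment to APJ as agonist activity, luminescent signal | control set = negative DMSO alone, positive Apelin-13 at 10 nM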
CXCR6 block = blocks human CXCR6 beta-arrestin recruitment; CHO-K1 PathHunter CXCR6 beta-arrestin, luminescence; inhibition, % at 20 µM; hit rate 0.36% among 360,000; AID 602244; in the data active = inhibition above about 34%, passing the limit was not always enough;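 note: antagonist mode with CXCL16 agonist at 10 nM final; 0% = 10 nM CXCL16 with DMSO and 100% = unstimulated wells without agonist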
NTR1 ag = activates human neurotensin receptor 1; activation, % at 20 µM; NTR1-U2OS beta-arrestin-GFP spot imaging, agonist mode; hit rate 0.17% among 330,000; P30989;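 active = activation at or above 40% of the spot to cytoplasm intensity ratio, with at least 20 cells analyzed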;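 note: 0% = DMSO without peptide and 100% = 100 nM NTR1 peptide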
APJ antag conf = confirmation of human APJ apelin receptor antagonists; shares compounds with APJ antag; APJ beta-arrestin recruitment, luminescence, antagonist mode; inhibition, % at 20 µM; hit rate 66% among 950; in the data active = inhibition above about 50%
Starred values were filed as active, the others as inactive; . = not tested or not shown.

SMILES | CCR6 antagonist | HTR2A ag | APJ antag | APJ ag | CXCR6 block | NTR1 ag | APJ antag conf
COc1cc(CCCN2C(N)=NC[C@@H]2Cc2ccc(O)cc2)cc(OC)c1OC | 9 | 1 | -10 | -8 | 4 | -6 | .
Cn1cccc1/C=C(/C#N)C(N)=S | 29 | -3 | 41* | -9 | 8 | 0 | 58*
Cc1ccc(C(C[N+](=O)[O-])Sc2ccc(N)cc2)cc1 (centres undefined) | 52* | -3 | 46* | 1 | 53* | 54* | 74*
COc1ccccc1NS(=O)(=O)c1cc([N+](=O)[O-])ccc1N/N=C/c1c[nH]c2ccccc12 | 50* | -1 | 56* | -9 | 39 | 1 | 91*
Cc1ccc(NNC(=O)c2c(C)noc2C)cc1Cl | 14 | -2 | 56* | -13 | 4 | 1 | 70*
Cc1ccc(N=C2C(=O)Nc3ccccc32)cc1 | 56* | 1 | 40* | -10 | 34 | -1 | 78*
COc1ccc(NC(=O)CCCNS(=O)(=O)c2cccs2)cc1 | -13 | -4 | 5 | 2 | -9 | -1 | .
Cc1ccc(NC(=O)CN2C(=O)N/C(=C/c3ccc(C)o3)C2=O)cc1 | -7 | 2 | 42* | -4 | 30 | 1 | 28
COc1ccc(CCNC(=O)CNCC2CCCCC2)cc1OC | 1 | 3 | -15 | -3 | 9 | 1 | .
Cc1cccc(C(=O)Nc2ccc(C(=O)/C=C/c3ccncc3)cc2)c1 | 41 | -4 | 41* | 2 | 59* | 19 | 77*
COc1cccc2sc(Nc3nc(-c4ccccn4)cs3)nc12 | . | -8 | 52* | -7 | 37 | 11 | 23
NC(=O)C1CC(=O)N(CCc2ccc(F)cc2)C1 (centres undefined) | 2 | -5 | 1 | -2 | -5 | 1 | .
Cc1ccc(C(C)C)c(OCC(=O)NNC(=O)Cc2ccc(S(=O)(=O)N3CCOCC3)s2)c1 | 10 | -1 | 1 | 3 | 1 | 1 | .
O=C(Nc1ccc(S(=O)(=O)NCc2ccco2)cc1)C1CCCCC1 | -5 | -5 | -11 | -1 | 3 | -1 | .
Cc1ccc(-c2cccc(-c3cc(=O)oc4ccc(C(C)(C)C)cc34)c2)cc1 | 21 | -2 | . | . | -5 | 0 | .
Cn1c(CNC(=O)c2ccco2)nnc1SCC(=O)c1ccc(F)cc1 | 6 | 6 | 16 | 1 | -4 | -1 | .
CCOc1ccc(C(=O)NC(C(=O)NCc2cccnc2)C(C)C)cc1 (centres undefined) | -4 | 5 | 20 | -4 | -3 | 1 | .
O=C(Nc1ccccc1N1CCN(C(=O)c2ccccc2)CC1)c1ccccc1Cl | 7 | 2 | 80* | -3 | -10 | 5 | -9
COc1cc(/C=C2\SC(=S)N(Nc3ncc(C(F)(F)F)cc3Cl)C2=O)ccc1O | 68* | -8 | 51* | -20 | 60* | -1 | 105*
COc1cc(/C=C2/SC(=S)N(CC3CCCO3)C2=O)ccc1O (centres undefined) | 73* | -7 | 48* | -4 | 42* | -1 | 88*
COc1ccc2nc(NC(=S)N(C)C)sc2c1 | 45 | -7 | 51* | -9 | 35 | 3 | 44
O=[N+]([O-])c1ccccc1N/N=C/c1c[nH]c2ccccc12 | 41 | -8 | 44* | -11 | 23 | 8 | 104*
O=C1CCN(Cc2ccc(Br)cc2)CCN1[C@H](CO)Cc1ccccc1 | 19 | 5 | 45* | -5 | 25 | 0 | 30
CCOc1cc(N2CCOCC2)c(OCC)cc1NC(=O)CN1C(=O)NC2(CCCCCCC2)C1=O | -3 | 5 | 16 | -2 | 1 | -1 | .
Cc1ccc(-c2cc(-c3ccccc3)nc(NN)n2)cc1 | 64* | -11 | 78* | -15 | 29 | 2 | 140*
SMILES | CCR6 antagonist | HTR2A ag | APJ antag | APJ ag | CXCR6 block | NTR1 ag | APJ antag conf
NC(=S)NNC(=S)Nc1ccccc1 | 5 | -4 | 41* | -4 | 7 | 0 | 53*
COc1cc(/C=C2\SC(=S)N(Nc3ccccc3)C2=O)ccc1O | 74* | -11 | 56* | -7 | 51* | -3 | 97*
O=[N+]([O-])c1ccc(N/N=C/c2c[nH]c3ccccc23)cc1 | 58* | -13 | 43* | -13 | 31 | -4 | 79*
Cc1noc(C)c1C(=O)NNc1ccc(C(C)C)cc1 | 27 | -1 | 47* | -20 | -3 | 0 | 102*
COCC(=O)NC1(c2nnnn2CCOC(=O)Nc2ccc(Cl)cc2)CCCCC1 | 7 | -3 | 4 | -2 | 10 | -1 | .
COc1ccc(NS(=O)(=O)c2cc([N+](=O)[O-])ccc2N/N=C\c2c(C)[nH]c3ccccc23)cc1 | 41 | -3 | 75* | -19 | 36 | 4 | 99*
CC1Nc2ncnc(N3CCN(c4ccccn4)CC3)c2N(Cc2ccccc2)C1=O (centres undefined) | 79* | -20 | 65* | -20 | 68* | 0 | 110*
O=C1NC[C@@H](CCCCN2C[C@H](Cc3ccc(O)cc3)N(Cc3ccccc3)C(=O)C2=O)N(CCc2ccc(O)cc2)C1=O | . | 3 | . | . | 1 | . | .
CCOc1cc(/C=C2\SC(=S)N(Nc3ccccc3)C2=O)ccc1O | 62* | -12 | 52* | -11 | 44* | 3 | 108*
CCN(CC)CCCn1c2c(c(SCC(=O)Nc3cc(OC)cc(OC)c3)nc1=O)CCC2 | 1 | -8 | 55* | -3 | 8 | -2 | 18
Clc1ccc(-c2nn3c(-c4ccccc4)nnc3s2)cc1 | 10 | -2 | 43* | -2 | -2 | 12 | 16
CCCCCCCCC(c1nc2cc(C)c(C)cc2[nH]1)n1c(=O)c(-c2ccccc2Br)nc2ccccc21 (centres undefined) | . | 5 | . | . | 5 | . | .
COc1ccc(S(=O)(=O)N2CCOC2CNC(=O)C(=O)NCCc2ccccc2)cc1OC (centres undefined) | 6 | 3 | 11 | -2 | -6 | 0 | .
N#CC(c1ccc(Cl)cc1)c1ccc2c(C(F)(F)F)cc(C(F)(F)F)nc2n1 (centres undefined) | 56* | -1 | 47* | -6 | 45* | 11 | 76*
CCc1cccc(C)c1NC(=O)CCCC(=O)O | -5 | -1 | 7 | -2 | -4 | -2 | .
O=C(NCCOC(=O)c1cccs1)c1cccnc1 | -9 | -4 | 65* | -4 | 3 | 0 | 25
CC(C)CCN1CCN(C2CSCCSC2)CC1CCO (centres undefined) | 6 | 4 | 1 | -4 | -4 | 1 | .
CCC1=NN(C(=O)c2ccc(Cl)cc2)C(O)(c2ccccc2)C1 (centres undefined) | 48 | -5 | 41* | -3 | 33 | 1 | 48

Bioassay records deposited in PubChem by several laboratories.
